Assay results as given in ChEMBL document CHEMBL5154715, “Phenolic Lipids Derived from Cashew Nut Shell Liquid to Treat Metabolic Diseases” (J Med Chem, 2022).
Active and inactive are the calls of the source. The calls are words filed in the database; no cut-off is given here.

Tests used:
[1] = molecular target: T1, Peroxisome proliferator-activated receptor gamma (Homo sapiens) (UniProt P37231); experiment: Agonist activity at human PPARgamma transfected in HEK293 cells assessed as relative luciferase unit at 50 uM measured after 16 hrs by luciferase reporter gene assay; type: cell-based; settings: filed as agonist
T1 sequence (whole entry): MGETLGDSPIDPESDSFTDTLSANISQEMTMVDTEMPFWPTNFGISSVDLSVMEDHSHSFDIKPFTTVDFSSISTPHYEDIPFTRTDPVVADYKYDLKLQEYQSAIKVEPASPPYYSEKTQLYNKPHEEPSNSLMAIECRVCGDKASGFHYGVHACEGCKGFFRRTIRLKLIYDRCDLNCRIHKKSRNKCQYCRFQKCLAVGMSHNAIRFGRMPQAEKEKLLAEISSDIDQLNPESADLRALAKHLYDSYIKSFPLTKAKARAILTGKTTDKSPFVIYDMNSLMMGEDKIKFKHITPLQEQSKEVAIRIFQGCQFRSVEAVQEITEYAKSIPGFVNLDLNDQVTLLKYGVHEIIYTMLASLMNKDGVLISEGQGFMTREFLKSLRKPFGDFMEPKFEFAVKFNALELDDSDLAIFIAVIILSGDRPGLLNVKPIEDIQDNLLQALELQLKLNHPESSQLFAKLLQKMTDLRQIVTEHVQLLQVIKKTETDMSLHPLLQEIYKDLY
Method in brief: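 GAL4-hPPAR (α or γ) plus UAS-luciferase and β-galactosidase transiently co-transfected into HEK293 cells, then treated with 50 μM compound for 16 h. RLU = luciferase/β-galactosidase × time, vehicle (DMSO) set to 1. Mean ± SD, N = 3; one-way ANOVA with Holm–Šidák vs vehicle.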

[2] = molecular target: T2, Peroxisome proliferator-activated receptor gamma (Mus musculus) (UniProt P37238); experiment: Agonist activity at human PPARgamma in mouse 3T3-L1 cells assessed as induction of adipogenic differentiation at 25 uM measured after 11 days by Oil Red O staining analysis; type: cell-based; settings: filed as agonist, time 11.0 day
T2 sequence (whole entry): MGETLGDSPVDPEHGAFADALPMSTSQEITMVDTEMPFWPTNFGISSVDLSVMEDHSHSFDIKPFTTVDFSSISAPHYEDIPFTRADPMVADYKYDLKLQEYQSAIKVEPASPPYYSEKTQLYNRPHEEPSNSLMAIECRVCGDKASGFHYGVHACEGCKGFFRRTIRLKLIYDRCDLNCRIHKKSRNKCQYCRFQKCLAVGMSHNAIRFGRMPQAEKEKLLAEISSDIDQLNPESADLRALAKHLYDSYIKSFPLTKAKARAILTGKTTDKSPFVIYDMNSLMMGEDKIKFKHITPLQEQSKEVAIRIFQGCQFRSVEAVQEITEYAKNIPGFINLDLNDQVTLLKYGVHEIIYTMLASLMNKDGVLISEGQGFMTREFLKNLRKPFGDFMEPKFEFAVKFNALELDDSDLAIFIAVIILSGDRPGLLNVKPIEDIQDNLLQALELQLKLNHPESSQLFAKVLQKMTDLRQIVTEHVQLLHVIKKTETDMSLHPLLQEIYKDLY
Method in brief: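 3T3-L1 cells differentiated for 11 days (IBMX/dexamethasone/insulin induction, then insulin, then maintenance medium) with 25 μM compound or 10 μM rosiglitazone from day 0. Cells formalin-fixed and stained with 0.6% Oil Red O. Lipid quantified spectrophotometrically after dye extraction.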

[3] = molecular target: T3, Peroxisome proliferator-activated receptor alpha (Homo sapiens) (UniProt Q07869); experiment: Agonist activity at human PPARalpha expressed in HEK293 cells assessed as maximal activity by luciferase/beta-galactosidase reporter gene assay relative to GW7647; type: cell-based
T3 sequence (whole entry): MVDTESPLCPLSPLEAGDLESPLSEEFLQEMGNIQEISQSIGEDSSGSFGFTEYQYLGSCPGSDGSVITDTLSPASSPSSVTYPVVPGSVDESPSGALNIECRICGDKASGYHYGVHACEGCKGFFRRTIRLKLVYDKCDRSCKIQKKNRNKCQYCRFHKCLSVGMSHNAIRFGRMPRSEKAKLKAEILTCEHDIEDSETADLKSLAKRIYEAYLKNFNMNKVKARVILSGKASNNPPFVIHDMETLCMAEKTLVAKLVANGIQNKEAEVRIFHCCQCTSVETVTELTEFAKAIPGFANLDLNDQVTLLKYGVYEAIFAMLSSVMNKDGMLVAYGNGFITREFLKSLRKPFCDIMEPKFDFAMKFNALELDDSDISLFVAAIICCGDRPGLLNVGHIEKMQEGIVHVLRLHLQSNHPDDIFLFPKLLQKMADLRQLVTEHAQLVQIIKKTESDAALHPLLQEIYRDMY
Method in brief: (§1)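 HEK293 cells in charcoal-stripped FBS, calcium phosphate co-transfected with GAL4-hPPAR LBD fusion, UAS-luciferase and β-galactosidase. Ligand added 6–8 h post transfection, full dose–response, harvested 14–16 h later. Luciferase normalized to β-galactosidase.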

[4] = molecular target: T3, Peroxisome proliferator-activated receptor alpha (Homo sapiens); experiment: Stabilization of human PPARalpha LBD assessed as change in melting temperature at 25 uM by thermal shift assay
Method in brief: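 Purified hPPAR LBD at 1 mg/mL (∼25 μM) with ligand (α-LBD at 25 μM; γ- and δ-LBD at 50 μM). Static light scattering at 473 nm from 25 to 70 °C in 0.5 °C steps, 1 °C/min. Tm from four-parameter fit; ΔTm relative to DMSO; mean ± SEM, N = 3.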

[5] = molecular target: T4, Peroxisome proliferator-activated receptor delta (Homo sapiens) (UniProt Q03181);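 further: reporter gene assay with luciferase read-out normalized to beta-galactosidase, measuring agonist activation of PPARδ expressed in HEK293 cells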
T4 sequence (whole entry): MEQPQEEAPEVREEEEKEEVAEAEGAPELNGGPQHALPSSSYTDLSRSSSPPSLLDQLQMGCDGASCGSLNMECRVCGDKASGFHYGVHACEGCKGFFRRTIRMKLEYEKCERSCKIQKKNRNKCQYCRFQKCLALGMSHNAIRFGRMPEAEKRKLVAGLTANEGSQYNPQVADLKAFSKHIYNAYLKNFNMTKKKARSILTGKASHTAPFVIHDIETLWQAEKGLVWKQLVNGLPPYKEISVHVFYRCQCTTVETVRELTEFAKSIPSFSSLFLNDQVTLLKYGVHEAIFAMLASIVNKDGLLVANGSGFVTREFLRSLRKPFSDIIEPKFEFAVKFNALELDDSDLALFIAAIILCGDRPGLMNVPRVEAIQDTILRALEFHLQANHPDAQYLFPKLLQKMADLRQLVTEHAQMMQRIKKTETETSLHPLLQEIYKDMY

[6] = molecular target: T1, Peroxisome proliferator-activated receptor gamma (Homo sapiens); experiment: Stabilization of human PPARgamma LBD assessed as change in melting temperature at 50 uM by thermal shift assay
[7] = molecular target: T5, Peroxisome proliferator-activated receptor gamma (Homo sapiens, UniProt P37231); experiment: Agonist activity at human PPARgamma expressed in HEK293 cells by luciferase/beta-galactosidase reporter gene assay; type: cell-based; method in brief: as §1
T5 sequence (P37231 whole entry): T1 sequence (whole entry)

SMILES	Activity [1]	Activity [2]	Emax ([3]; filed as agonist) [%]	ΔTm [4] [°C]	EC50 ([5]; HEK293) [µM]	ΔTm [6] [°C]	EC50 [7] [µM]	EC50 ([5]; HEK293, filed as agonist) [µM]	Emax [3] [%]
CCCCCCCCCCCCCCCc1cccc(OC(C)=O)c1C(=O)O	Active	Active	> 90	17.4	> 50	4.4	–	–	–
CCCCCC/C=C\CCCCCCCc1cccc(OC(C)(C)C(=O)O)c1	Active	Active	> 90	3.8	–	5.6	1.78	21	–
CCCCCCCCCCCCCCCc1cccc(OC(C)(C)C(=O)O)c1	Active	Active	–	10.8	–	6.3	0.9	33	30
